# Screening results as filed in PubChem BioAssay.
# Sampled rows, rich in hits. Any-hit rate of the full collection: about 3.1%.
# OX1R antag-1: OX1R (human) antagonism; AID 485270; hit rate 1.8% among 330,000; inhibition, % at 6.6 µM; OX1R-expressing cells, FRET antagonist read-out; O43613; in the data active means inhibition mostly above about 38%, no sharp cut-off; inactive means mostly below about 40%;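 further: 0% = agonist challenge alone and 100% = reference antagonist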
# GPR7 antag: human neuropeptides B/W receptor 1 antagonism; GPR7-expressing cells, fluorescence antagonist assay; AID 1861; inhibition, % at 4.4 µM; hit rate 1.1% among 290,000; in the data active means inhibition above about 16%, passing the limit was not always enough;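 further: cells stimulated with the agonist NPW; 0% = agonist with vehicle and 100% = vehicle without agonist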
# Target sequence (P48145 whole entry, looked up): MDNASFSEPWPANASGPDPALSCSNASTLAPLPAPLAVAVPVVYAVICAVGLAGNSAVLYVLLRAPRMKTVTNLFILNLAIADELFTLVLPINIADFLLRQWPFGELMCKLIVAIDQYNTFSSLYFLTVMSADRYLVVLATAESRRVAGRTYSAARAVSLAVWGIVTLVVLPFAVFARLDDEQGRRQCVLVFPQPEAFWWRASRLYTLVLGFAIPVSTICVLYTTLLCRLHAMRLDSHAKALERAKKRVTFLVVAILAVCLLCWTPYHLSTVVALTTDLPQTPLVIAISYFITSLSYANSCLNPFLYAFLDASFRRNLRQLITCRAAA
# GalR3 antag: antagonists of human GalR3. O60755. AID 651719. HEK293 GalR3-CNG cAMP membrane potential fluorescence; galR3 body fused to GalR1 C-terminus. hit rate 0.44% among 360,000. inhibition, % at 3 µM;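 active means inhibition above the screen-wide average plus 3 SD, cut at about 13% in these data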;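 further: forskolin and galanin both at EC90 stimulate the cells; cAMP rise reported by CNG channel membrane potential dye signal; 0% = forskolin plus galanin with DMSO and 100% = forskolin alone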
# Target sequence (O60755 1-299 limits assumed): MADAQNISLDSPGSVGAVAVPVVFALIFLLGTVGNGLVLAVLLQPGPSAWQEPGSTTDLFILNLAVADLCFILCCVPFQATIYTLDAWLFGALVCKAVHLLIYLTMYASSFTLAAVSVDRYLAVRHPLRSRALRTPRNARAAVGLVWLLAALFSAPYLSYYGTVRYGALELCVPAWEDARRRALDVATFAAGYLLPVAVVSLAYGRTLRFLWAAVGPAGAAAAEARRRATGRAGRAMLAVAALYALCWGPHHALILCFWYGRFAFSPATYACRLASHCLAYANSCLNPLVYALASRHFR
# CHO parental Ca: signal in parental CHO cells, OX1R antagonist counter-screen; parental CHO-K1, ATP-induced calcium, Fluo-8 fluorescence; inhibition, % at 5.6 µM; hit rate 0.63% among 330,000; AID 463079;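 active means inhibition above that plate's mean sample inhibition plus 3 SD, cut at about 26% in these data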;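 further: 0% = ATP-challenged DMSO wells and 100% = DMSO wells without ATP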
#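 Assay system: untransfected parental CHO cell line. Also added: ATP agonist challenge. Dosing: one dose, 5.6 µM nominal. Measured by: Fluo-8 fluorescence. Read-out: % inhibition. Benchmarks: ATP wells versus no-ATP DMSO wells. Repeats: no replicates.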
# OX1R antag-2: antagonists of human orexin 1 receptor | O43613 | CHO/OX1R cells, Fluo-8 calcium fluorescence, orexin A | inhibition, % at 5 µM | AID 434989 | hit rate 0.43% among 330,000;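 active means inhibition above its plate's threshold, mean inhibition of all tested compounds on the plate plus 3 SD, cut at about 37% in these data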;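 further: 0% = orexin A challenge wells and 100% = SB-334867-A antagonist wells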
# OX1R HTRF confirm: OX1R (human) antagonism, HTRF confirmed. shares compounds with OX1R antag-1. OX1R-expressing cells, HTRF antagonist assay. inhibition, % at 6.6 µM. hit rate 49% among 1,800. AID 492964; in the data active means inhibition above about 55%;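 further: CHO cells expressing OX1R stimulated with orexin A at about EC80; 0% = agonist challenge alone and 100% = reference antagonist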
# CHO-K1 HTRF cnt: signal in parental CHO-K1 cells, OX1R antagonist counter-screen; shares compounds with OX1R antag-1; inhibition, % at 6.6 µM; hit rate 48% among 1,800; HTRF counterscreen; in the data active means inhibition above about 17%;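 further: 0% = agonist challenge with vehicle and 100% = vehicle alone without agonist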
# Numbers without * were called inactive; x = no result given.
SMILES,OX1R antag-1,GPR7 antag,GalR3 antag,CHO parental Ca,OX1R antag-2,OX1R HTRF confirm,CHO-K1 HTRF cnt
CCOc1ccc(NC(=O)c2cc(=O)[nH]c3ccccc23)cc1,x,-6.0,-10.7,x,x,x,x
O=S1(=O)c2ccc(Br)cc2OCCC2CCCCN21 (centres undefined),x,x,-4.1,x,x,x,x
Cn1c(N)c(C(=O)COC(=O)c2ccc([N+](=O)[O-])o2)c(=O)n(C)c1=O,104.7*,1.0,9.7,-11.2,-10.5,30.6,54.6*
CCCn1c(/C=C/c2cc[n+](C)cc2)nc2ccccc21,77.9*,-9.5,-6.1,0.0,9.9,49.7,47.3*
N#Cc1cc([N+](=O)[O-])ccc1Oc1ccc(-c2nnco2)cc1,78.7*,13.0,-6.9,5.8,-5.4,35.4,42.4*
O=C(NCc1ccco1)C(NS(=O)(=O)c1cccc2nsnc12)c1ccccc1 (centres undefined),92.2*,-4.5,-3.1,-29.1,-28.2,61.3*,27.6*
CCOC(=O)c1[nH]c(C)c(C(=O)N2CCN(c3ccccc3)CC2)c1C,6.0,-3.8,-0.9,-14.1,-17.3,x,x
O=C(COC(=O)c1ccc([N+](=O)[O-])s1)NCc1ccccc1,124.3*,-8.3,-12.9,-4.7,-21.6,28.2,17.7*
Cc1ccc(N2C(=O)[C@@H]3[C@H](C2=O)[C@H]2C=CC=NN2[C@@H]3C(=O)Nc2ccccc2)cc1,4.1,-12.6,-2.4,-12.7,-11.2,x,x
Cc1cccn2c(=O)c3cc(C(=O)NCCN4CCOCC4)c(=N)n(CCc4ccccc4)c3nc12,108.8*,4.3,-3.1,-19.6,-33.9,56.8*,71.7*
O=C1CSC(=S)N1/N=C/c1ccc(O)c(O)c1O,84.3*,-9.1,x,-2.7,-1.8,16.4,-4.0
COc1ccc(NC(=O)NC2(C(=O)N3CCN(C)CC3)CCCCC2)cc1,1.6,-6.2,-4.7,-2.9,8.4,x,x
CC(C)(C)C(=O)N1CCN(C(=O)c2ccco2)CC1,11.2,-11.4,-6.5,-9.4,-3.6,x,x
Cc1cc[n+](C2=C([O-])c3ccccc3C(=O)/C2=N\S(=O)(=O)c2cccs2)cc1C,106.2*,2.6,0.6,-12.8,-17.0,30.0,24.7*
O=C(COC(=O)c1ccc([N+](=O)[O-])o1)c1ccccc1,29.3,-7.0,-4.8,-6.7,-11.2,x,x
Cc1ccnc(NC(=O)c2ccc([N+](=O)[O-])o2)c1,94.0*,-1.2,-3.6,-3.2,-20.3,51.3,68.2*
CC(=O)Nc1ccc(S(=O)(=O)N2CCC(c3nnc(-c4ccc(C)cc4)o3)CC2)cc1,0.8,-1.7,x,-12.4,-11.3,x,x
O=C(CCNS(=O)(=O)c1cccc2nsnc12)NC1CCN(Cc2ccccc2)CC1,77.9*,-9.6,-1.8,-23.9,-25.9,35.6,52.9*
O/N=C/c1cc(Br)ccc1OCc1ccc(F)cc1,16.6,7.4,-6.2,-2.2,-30.6,x,x
CN1CCc2cc3c(c4c2[C@H]1[C@H](O)c1ccccc1-4)OCO3,119.2*,-12.5,-3.2,-0.9,-17.4,66.0*,35.3*
CCN(c1cccc(C)c1)C1C(=O)c2ccccc2N1C(C)=O (centres undefined),-5.0,9.3,-5.4,-7.8,-14.3,x,x
Cc1ccc(NC(=O)CSC2=C(C#N)C(c3ccco3)CC(=O)N2)cc1 (centres undefined),24.7,-2.4,-3.6,-9.6,-1.6,x,x
O=S(=O)(c1ccc2c(c1)CCCN2)N1CCCCC1,15.5,x,-3.5,-2.1,13.7,x,x
CCC(C)NS(=O)(=O)c1ccc(-c2csnn2)s1 (centres undefined),15.0,7.0,-3.5,-2.1,9.0,x,x
CCN(CC)S(=O)(=O)c1cc(NC(=O)Cc2ccc(S(=O)(=O)N3CCOCC3)s2)ccc1Cl,x,x,-3.5,x,x,x,x
SMILES,OX1R antag-1,GPR7 antag,GalR3 antag,CHO parental Ca,OX1R antag-2,OX1R HTRF confirm,CHO-K1 HTRF cnt
Cc1ccc(C)c(S(=O)(=O)NCc2ccncc2)c1,5.8,2.5,2.2,1.1,1.7,x,x
Cc1ccc(C(=O)c2c(C)oc3c2C(=O)C(=O)c2ccccc2-3)cc1,134.8*,13.3,x,-31.0,-6.6,69.9*,27.0*
Cc1cc(NC(=O)c2ccc(N3CCCC3)c([N+](=O)[O-])c2)no1,17.3,11.5,-3.6,-9.8,-17.4,x,x
CCCNC(=O)C(NS(=O)(=O)c1cccc2nsnc12)c1ccccc1 (centres undefined),97.5*,-1.3,-1.2,-20.2,-31.1,63.9*,35.7*
CN(C)CCCNc1nc(-c2ccccc2)c2c(c1C#N)CC(C)(C)OC2,12.9,-0.5,1.5,-7.2,-24.6,x,x
NC(=S)N=Nc1c(O)[nH]c2ccc(F)cc12,83.5*,3.5,-0.4,-2.0,5.3,45.8,35.9*
O=C(Nc1ccc(Cl)c(Cl)c1)c1ccncc1,31.7,9.5,-2.4,-1.3,-14.9,x,x
O=C(CCS(=O)(=O)c1cccc2nsnc12)N1CCN(C(=O)c2ccco2)CC1,91.4*,-10.1,-1.4,6.2,-5.8,35.3,53.0*
CN(c1ccc(NC(=O)CCc2c[nH]c3ccccc23)cc1)c1ccccn1,x,x,-7.0,x,x,x,x
O=C(Nc1cccnc1)Nc1cccc([N+](=O)[O-])c1,13.2,-10.2,-9.4,-5.3,-18.5,x,x
COc1cccc(/C=N/NC(=O)c2c(-c3ccccc3)noc2C)c1O,98.5*,-17.1,1.9,-12.8,3.7,34.0,9.7
CC(C)(C)n1cnnc1Sc1ncccc1[N+](=O)[O-],84.5*,-10.3,-4.0,-5.7,-9.4,31.5,29.4*
CC(=O)N(/N=C1\Sc2ccccc2C1=O)c1cccc(C)c1,105.3*,1.6,-0.5,1.8,9.3,19.3,11.8
O=[N+]([O-])c1ccc(-[n+]2nc(-c3ccccc3)nn2-c2ccccc2)cc1,81.1*,-9.5,-13.0,-3.1,-1.5,52.6,78.8*
CC(NC(=O)c1ccc(C(C)(C)C)cc1)C(c1cccs1)N1CCOCC1 (centres undefined),11.9,-8.7,-1.2,-27.9,-31.0,x,x
CN1C(=O)/C(=C/c2ccc(C(=O)Nc3ccc(O)cc3C(=O)O)cc2)SC1=S,12.4,0.2,-7.1,-9.3,-3.4,x,x
CCOCCCn1c(=N)c(C(N)=S)cc2c(=O)n3cccc(C)c3nc21,86.8*,-9.1,-2.1,-25.5,-12.8,47.5,42.3*
CC1CCC(NC(=O)CN2C(=O)NC(C)(C)C2=O)CC1 (centres undefined),9.3,x,-3.0,0.4,-7.4,x,x
COC(=O)c1nc(C(=O)OC)c(C(=O)OC)nc1C(=O)OC,101.8*,-9.9,5.3,-12.3,-10.1,48.8,22.0*
O=C(/C=C/c1ccc(OCCCF)cc1)Nc1ccnc(-c2cccnc2)n1,27.6,1.5,-6.7,-5.0,-14.9,x,x
CCOC(=O)c1c(-c2ccccc2)oc2ccc(O)c(CN(C)C)c12,10.6,-2.8,-12.1,-12.4,-19.6,x,x
